Shown are actives, neighbours in structure and some others; about 0.86% of the full set was active somewhere.
TNAP inh hi DEA: inhibitors of human TNAP at high phosphate acceptor concentration | P05186 | AID 1135 | actives 0.03% (n = 200,000) | inhibition, % at 20 µM | purified TNAP, CDP-star luminescence, 1 M DEA;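 active = over 50% inhibition of tissue-nonspecific alkaline phosphatase at 20 µM in the single-dose screen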;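 note: plate controls were DMSO wells for no effect and EDTA-quenched wells as full inhibition for full effect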
TNAP inh no acc: blocks human TNAP activity with no phosphate acceptor present | AID 1012 | P05186 | purified TNAP, CDP-star luminescence, 30 min | inhibition, % at 20 µM | actives 0.26% (n = 200,000);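 active = tissue-nonspecific alkaline phosphatase inhibition above about 50% at 20 µM in the single-dose screen, limit read from the data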;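 note: 0% = DMSO negative control and 100% = EDTA positive control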
p97 ATPase inh: human p97 ATPase inhibition; P55072; inhibition, % at 8 µM; actives 0.42% (n = 220,000); recombinant p97 ATPase, Kinase-Glo ATP luminescence, 3 h; in the data active = inhibition above about 15%;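 note: 0% = DMSO vehicle and 100% = wells lacking enzyme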
Target sequence (P55072 whole entry, looked up): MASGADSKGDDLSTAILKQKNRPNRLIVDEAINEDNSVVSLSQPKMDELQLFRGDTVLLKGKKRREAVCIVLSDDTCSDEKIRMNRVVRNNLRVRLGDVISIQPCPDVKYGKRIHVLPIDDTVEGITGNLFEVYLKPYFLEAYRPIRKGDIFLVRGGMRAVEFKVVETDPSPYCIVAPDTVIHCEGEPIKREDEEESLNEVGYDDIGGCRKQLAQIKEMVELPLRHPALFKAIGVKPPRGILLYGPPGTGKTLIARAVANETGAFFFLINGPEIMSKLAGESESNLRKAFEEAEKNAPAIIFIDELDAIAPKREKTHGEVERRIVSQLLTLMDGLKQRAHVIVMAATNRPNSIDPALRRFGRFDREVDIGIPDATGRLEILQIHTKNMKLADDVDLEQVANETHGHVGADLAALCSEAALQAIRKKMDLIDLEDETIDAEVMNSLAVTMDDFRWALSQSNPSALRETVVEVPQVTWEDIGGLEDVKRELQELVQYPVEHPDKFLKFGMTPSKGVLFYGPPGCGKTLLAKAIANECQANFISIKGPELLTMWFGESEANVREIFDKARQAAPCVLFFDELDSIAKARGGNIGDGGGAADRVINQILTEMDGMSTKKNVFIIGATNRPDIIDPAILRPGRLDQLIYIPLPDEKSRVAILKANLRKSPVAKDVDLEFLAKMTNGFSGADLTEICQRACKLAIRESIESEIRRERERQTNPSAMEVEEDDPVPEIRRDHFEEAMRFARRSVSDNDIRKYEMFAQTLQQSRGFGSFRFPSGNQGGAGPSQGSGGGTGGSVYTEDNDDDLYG
TNAP act hi DEA: increases human TNAP activity under high phosphate acceptor concentration | P05186 | purified TNAP, CDP-star luminescence, 1 M DEA, 30 min; hits give high values; 0 = EDTA background, 1 = DMSO-only activity | activation factor at 20 µM | 200,000 tested, under 10 active | AID 1136;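 active = activation factor at least 2 at 20 µM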
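Assay system: human TNAP; Input: enzyme diluted 1/800 final; Reagent: CDP-star luminogenic substrate at 100 µM final; Timing: 30 min, room temperature; Signal: luminescence; Evaluation: TNAP activation factor scaled between EDTA and DMSO control wells.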
Redox H2O2 prof: compounds producing H2O2 with reducing agent – biochemical, NIH compound library profiling, artefact control for MLSCN library redox annotation, primary screen; DTT-dependent redox cycling H2O2, phenol red/HRP absorbance; 100% = 100 µM peroxide control, 0% = buffer; activation, % at 10 µM; actives 0.03% (n = 200,000);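 active = activation of at least 50% relative to the plate's high and low controls in the primary single-dose screen; inactive = activation below 50%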;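 note: compound incubated with DTT at 0.8 mM final as the reducing agent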
PERK inh: human PERK inhibition, primary cell-based screen; CHO PERK-DD fusion, SEAP luminescence translation reporter; AID 1416; Q9NZJ5; inhibition, % at 5.6 µM; actives 0.17% (n = 220,000);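 active = inhibition above the mean inhibition of all tested compounds plus 3 SD, set separately per screening campaign, cut at about 2.9% in these data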;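 note: PERK kinase domain activated by AP20187 dimerizer at 100 nM; 0% = DMSO with dimerizer and 100% = rapamycin at 8.4 µM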
p97 inh conf: confirmation of human p97 ATPase inhibitors; actives 44% (n = 760); recombinant p97 ATPase, Kinase-Glo ATP luminescence; inhibition, % at 8 µM; shares compounds with p97 ATPase inh;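 active = percent inhibition of p97 ATPase above a set limit, the primary screen's mean plus 3 SD, cut at about 15% in these data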;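 note: 0% = DMSO wells and 100% = wells lacking p97 protein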
* marks the source's active call; other numbers are inactive results; . = no result given.

SMILES	TNAP inh hi DEA	TNAP inh no acc	p97 ATPase inh	TNAP act hi DEA	Redox H2O2 prof	PERK inh	p97 inh conf
CC/C(=N/N=C(\CC)c1ccccc1)c1ccccc1	-3	-5	3	1	0	1	.
O=C(COC(=O)c1ccccc1OCc1ccc(Cl)cc1)NC1CC1	-1	-6	1	1	2	0	.
CC(=O)Oc1cc2cccc(OC(C)=O)c(=O)c2c(OC(C)=O)c1OC(C)=O	22	-26	29*	0.8	-1	1	4
CCCC(CCC)c1nc2ccncc2[nH]1	-6	-11	6	1.1	-2	2	.
C=CCN(CC=C)C(=S)Nc1ccc2nsnc2c1	-4	-6	18*	1	2	0	4
CN(Cc1ccccc1)C(=O)CSc1nc2ccccc2c(=O)n1Cc1ccco1	-5	-6	7	1.1	-1	-1	.
CC(=O)Nc1nc(C)c(CCCOc2ccc([N+](=O)[O-])cc2)c(=O)[nH]1	.	.	4	.	.	0	.
O=C(O)CCc1nc(-c2ccc(Cl)cc2)no1	-1	10	20*	1	0	2	4
O=C(N/N=C/c1cccs1)c1cc(-c2cccc3ccccc23)n[nH]1	4	0	16*	1	0	0	27*
COc1ccc(CNC(=O)c2cnn3c(C(F)F)cc(C)nc23)cc1OC	0	-16	0	1	0	0	.
Fc1ccc(NC(=S)Nc2cccc3cnccc23)cc1	7	4	6	0.9	1	0	.
C#CCNC(=O)C1=C[C@H](c2ccc3c(c2)OCO3)[C@@H](CCCO)[C@H](OCC)O1	-10	-10	5	1.1	-1	1	.
CCCCn1c(NC(=O)c2ccco2)c(S(=O)(=O)c2ccc(C)cc2)c2nc3ccccc3nc21	3	-2	27*	1	5	-1	8
CCCCn1c(NC(C)=O)c(C#N)c2nc3ccccc3nc21	-2	-5	30*	1	2	-1	4
CCCCOc1ccc(-c2nc(SCC(N)=O)n[nH]2)cc1	-3	16	2	1	1	1	.
COc1ccccc1C(=O)N/C(=C\c1ccc(Br)cc1)C(=O)NCCC(=O)O	-8	-6	16*	1.1	0	2	2
Cc1ccc(NC(=O)CN(C)C(=O)CSc2nc3ccccc3c(=O)n2Cc2ccco2)cc1	-8	-8	19*	1.1	2	0	7
CCCCC(c1nnnn1CS(=O)(=O)c1ccc(C)cc1)N1CCN(C)CC1 (stereo not given)	-3	-5	0	1	-1	0	.
CC(NC(=S)Nc1ccc(F)cc1)C(c1cccs1)N1CCOCC1 (stereo not given)	-6	-7	11	1.1	0	2	.
COc1ccc(/C=N/NC(=S)NC2CCS(=O)(=O)C2)cc1 (stereo not given)	2	-16	2	1	1	0	.
COc1ccc(NC(=O)c2cc(SC)ccc2Cl)cc1	-1	-8	16*	1	0	0	4
CCCCn1c(NC(=O)c2ccc(Br)o2)c(S(=O)(=O)c2ccccc2)c2nc3ccccc3nc21	-2	-9	46*	1	0	-1	22*
O=S(=O)(NC(=NC1CCCC1)C(F)(F)F)c1ccccc1	1	-10	-5	1	2	0	.
COc1ccc(CCn2c(N)c(C(=O)NCc3ccco3)c3nc4ccccc4nc32)cc1	-3	-10	16*	1	2	-1	3
Cc1ccc(S(=O)(=O)/N=c2\sccn2C)cc1	4	-5	1	1	2	1	.
SMILES	TNAP inh hi DEA	TNAP inh no acc	p97 ATPase inh	TNAP act hi DEA	Redox H2O2 prof	PERK inh	p97 inh conf
COC(=O)CC1Sc2ccccc2NC1=O (stereo not given)	-4	-8	16*	1	1	1	5
COc1cc(/C=C2/SC(=O)NC2=O)ccc1Oc1ccc([N+](=O)[O-])cc1[N+](=O)[O-]	.	.	6	.	.	1	.
CCC(=O)NNc1nc2c(C)cc(C)cc2s1	0	-159	15*	1	-9	0	6
N#Cc1c(-c2ccccc2)c(-c2ccccc2)nn(CC(=O)NNC(=O)Nc2ccc(Cl)cc2)c1=O	.	.	31*	.	.	2	27*
Cn1c(-c2ccccc2)c(/C=N/NC(=O)c2ccc(O)cc2)c2ccccc21	.	.	17*	.	.	0	28*
O=[N+]([O-])c1ccc(O)c(-c2nc(-c3ccccc3)c(-c3cccs3)[nH]2)c1	11	4	-7	0.9	10	0	.
COC(=O)c1ccccc1NC(=S)NC(=O)c1ccccc1	3	8	26*	1	2	1	21*
O=C(CCCN1C(=O)/C(=C/c2ccco2)SC1=S)Nc1cccc(C(=O)O)c1	.	.	33*	.	.	1	7
COc1ccc(-n2nnnc2SCC(=O)c2cccc(OC)c2)cc1	-6	-9	1	1.1	0	-1	.
Cc1nn(-c2cccc(Cl)c2)c2c1C(c1ccncc1)C(C#N)=C(N)O2 (stereo not given)	3	-8	7	1	4	0	.
Cc1[nH]nc(-c2ccc(OCc3cnn(-c4ccccc4)c3)c(C)c2O)c1Oc1ccccc1	2	-5	-2	1	2	-1	.
CCc1ccc(/C=N/N2CCN(c3ccccn3)CC2)cc1	.	.	1	.	.	0	.
Nc1c(C(=O)N/N=C/c2cccnc2)oc2nc(-c3ccco3)cc(-c3ccco3)c12	.	.	17*	.	.	1	4
Cc1ccc(N/C(C(Cl)=C(Cl)Cl)=C(/Cl)[N+](=O)[O-])c(C)c1	1	-8	19*	1	0	1	21*
Cc1cccc(NC(=O)c2ccco2)c1C(=O)O	.	.	8	.	.	0	.
Nn1cnnc1N/N=C\c1ccc(-c2ccccc2[N+](=O)[O-])o1	7	-19	27*	0.9	6	0	7
CC1(C)Cc2c(sc3[nH]c(=S)[nH]c(=O)c23)CO1	-3	-6	5	1	0	1	.
COc1ccc(NC(=O)C(=S)N2CCCC2)cc1	-6	-11	5	1.1	0	0	.
CCCCCn1c(N)c(C#N)c2nc3ccccc3nc21	-12	-5	0	1.1	0	-1	.
Cc1[nH][nH]c(=O)c1C(c1ccc(-c2cccc(Cl)c2)o1)c1c(C)[nH][nH]c1=O	.	.	36*	.	.	1	34*
O=C1Nc2ccccc2/C1=N\N=C\c1ccc(O)c(O)c1	.	.	19*	.	.	-1	16*
CCOC(=O)N1CCN(CCC(=O)Nc2cc([N+](=O)[O-])ccc2OC)CC1	-4	-15	7	1	0	0	.
CC1CCCC(NC(=O)CCn2c(=S)oc3ccccc32)C1C (stereo not given)	.	.	3	.	.	0	.
O=c1oc2ccccc2c2oc3cc(O)c(O)cc3c12	.	.	19*	.	.	0	22*

Assay outcomes: PubChem BioAssay, several laboratories
